Reference: ChEMBL document CHEMBL3352721, “Identification, optimization, and pharmacology of acylurea GHS-R1a inverse agonists” (J Med Chem, 2014)
Calls of active or inactive are those of the source. The calls are words filed in the database; no cut-off is given here.

Columns and labels:
[1] = Clearance in Han-Wistar rat at 2 mg/kg, iv; type: ADME, organism-based; parameters: dose 2 mg/kg, route intravenous; conditions: in vivo
Summary of the method: (§1)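 Male HW rats, beagle dogs or CD-1 mice received an IV bolus in 5% DMSO/95% hydroxypropyl-β-cyclodextrin (30% w/v). EDTA plasma was sampled over 24 h and assayed by LC/MS/MS after acetonitrile protein precipitation. CL and Vss were obtained by non-compartmental analysis.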

[2] = Cmax in CD1 mouse at 2 mg/kg, po by LC-MS/MS method; type: ADME, organism-based; parameters: dose 2 mg/kg, route oral; conditions: in vivo
Summary of the method: (§2)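 Oral gavage in male HW rats, beagle dogs or CD-1 mice, vehicle Pluronic F127 in water. EDTA plasma was collected over 24 h and quantified by LC/MS/MS after acetonitrile precipitation. Cmax and bioavailability were obtained by non-compartmental analysis against IV data.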

[3] = Clearance in CD1 mouse at 2 mg/kg, iv; type: ADME, organism-based; parameters: dose 2 mg/kg, route intravenous; conditions: in vivo; summary of the method: as §1
Mus musculus [4] = experiment: Reduction in free feeding level in po dosed C57Bl6j mouse free feeding model measured over 24 hrs period; type: functional, organism-based
Summary of the method: (§3)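 Male mice (C57Bl6j, GHSr1-/- or wild-type littermates) were acclimatized 3 weeks to reversed light-dark, then individually housed 7 days and grouped (n=10-12) by baseline intake and body weight. Suspensions in 1% Pluronic F127 or vehicle were gavaged at 10 mL/kg about 1 h before dark onset. Pre-weighed food was reweighed at 2, 4, 6 and 24 h.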

[5] = Unbound fraction in Han-Wistar rat plasma; type: ADME, cell-free
[6] = target: Sodium-dependent dopamine transporter (Homo sapiens, UniProt Q01959); experiment: Inhibition of DAT (unknown origin)
Sequence of Sodium-dependent dopamine transporter (Q01959 whole entry): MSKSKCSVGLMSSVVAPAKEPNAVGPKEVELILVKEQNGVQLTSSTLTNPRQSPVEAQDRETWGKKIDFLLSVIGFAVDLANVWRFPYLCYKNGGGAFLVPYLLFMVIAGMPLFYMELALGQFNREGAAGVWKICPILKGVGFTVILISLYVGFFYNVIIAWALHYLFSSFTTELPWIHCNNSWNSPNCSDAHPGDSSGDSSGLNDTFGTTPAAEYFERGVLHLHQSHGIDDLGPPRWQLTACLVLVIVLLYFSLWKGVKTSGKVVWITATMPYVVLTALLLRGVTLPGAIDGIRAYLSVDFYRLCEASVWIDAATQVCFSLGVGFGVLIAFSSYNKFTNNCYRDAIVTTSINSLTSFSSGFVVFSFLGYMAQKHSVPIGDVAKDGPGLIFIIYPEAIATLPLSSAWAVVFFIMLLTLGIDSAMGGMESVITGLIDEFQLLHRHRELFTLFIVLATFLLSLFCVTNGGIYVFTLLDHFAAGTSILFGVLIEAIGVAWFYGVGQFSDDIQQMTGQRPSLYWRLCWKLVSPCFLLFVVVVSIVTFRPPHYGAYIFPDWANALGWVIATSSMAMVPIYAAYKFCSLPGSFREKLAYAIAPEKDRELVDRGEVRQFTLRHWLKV

[7] = Ratio of drug level in homogenized brain to plasma in CD1 mouse at 7 mg/kg, po measured after 6 hrs by LC-MS/MS method; type: ADME, organism-based; parameters: dose 7 mg/kg, route oral; conditions: read-out: BPR
Summary of the method: (§4)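 CD-1 mice dosed PO in 1% Pluronic F127. Drug was measured in homogenized brain and in plasma 6 h after dosing and expressed as a brain:plasma ratio. The free ratio used free fraction measured in mouse plasma and rat brain (brain slice or brain homogenate).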

[8] = Volume of distribution at steady state in CD1 mouse at 2 mg/kg, iv; type: ADME, organism-based; parameters: dose 2 mg/kg, route intravenous; conditions: in vivo, read-out: Vdss; summary of the method: as §1
[9] = Unbound fraction in CD1 mouse plasma; type: ADME, cell-free
[10] = Unbound fraction in beagle dog plasma; type: ADME, cell-free, Canis lupus familiaris
[11] = target: Voltage-gated inwardly rectifying potassium channel KCNH2 (Homo sapiens, UniProt Q12809); experiment: Inhibition of human ERG at 33 uM
Sequence of Voltage-gated inwardly rectifying potassium channel KCNH2 (Q12809 whole entry): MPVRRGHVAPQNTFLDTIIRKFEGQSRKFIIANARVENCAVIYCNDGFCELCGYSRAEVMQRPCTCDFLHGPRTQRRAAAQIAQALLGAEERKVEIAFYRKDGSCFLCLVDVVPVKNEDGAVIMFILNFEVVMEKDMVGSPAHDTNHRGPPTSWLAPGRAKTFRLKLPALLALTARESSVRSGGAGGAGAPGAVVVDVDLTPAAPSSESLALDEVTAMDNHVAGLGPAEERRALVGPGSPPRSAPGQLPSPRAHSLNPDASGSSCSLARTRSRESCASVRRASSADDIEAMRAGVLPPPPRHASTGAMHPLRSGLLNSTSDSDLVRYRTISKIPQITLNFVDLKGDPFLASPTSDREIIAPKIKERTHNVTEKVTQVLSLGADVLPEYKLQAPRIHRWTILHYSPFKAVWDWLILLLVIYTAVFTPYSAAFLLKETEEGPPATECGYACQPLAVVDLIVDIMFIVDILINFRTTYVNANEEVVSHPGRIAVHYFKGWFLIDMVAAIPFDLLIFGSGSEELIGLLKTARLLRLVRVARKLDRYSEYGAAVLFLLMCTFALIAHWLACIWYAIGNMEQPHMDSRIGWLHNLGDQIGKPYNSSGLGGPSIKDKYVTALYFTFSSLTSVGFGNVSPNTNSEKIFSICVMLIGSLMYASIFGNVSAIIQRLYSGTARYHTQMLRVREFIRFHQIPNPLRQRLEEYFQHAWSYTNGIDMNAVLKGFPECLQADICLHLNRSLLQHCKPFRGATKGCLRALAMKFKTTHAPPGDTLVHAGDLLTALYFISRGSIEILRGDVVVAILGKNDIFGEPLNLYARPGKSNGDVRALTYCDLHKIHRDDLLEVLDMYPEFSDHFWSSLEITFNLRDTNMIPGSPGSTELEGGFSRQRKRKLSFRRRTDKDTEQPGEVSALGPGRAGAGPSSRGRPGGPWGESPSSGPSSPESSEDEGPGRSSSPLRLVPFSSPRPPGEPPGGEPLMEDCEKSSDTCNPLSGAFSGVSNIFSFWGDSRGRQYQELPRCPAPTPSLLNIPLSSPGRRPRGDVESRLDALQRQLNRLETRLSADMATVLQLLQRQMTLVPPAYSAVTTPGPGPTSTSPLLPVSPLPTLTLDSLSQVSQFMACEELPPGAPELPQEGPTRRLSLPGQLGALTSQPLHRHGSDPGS

[12] = Volume of distribution at steady state in Han-Wistar rat at 2 mg/kg, iv; type: ADME, organism-based; parameters: dose 2 mg/kg, route intravenous; conditions: in vivo, read-out: Vdss; summary of the method: as §1
Mus musculus [13] = experiment: Reduction in free feeding level in po dosed GHS-R1a knock out C57Bl6j mouse free feeding model measured over 6 hrs; type: functional, organism-based; summary of the method: as §3
Mus musculus [14] = experiment: Reduction in free feeding level in po dosed C57Bl6j mouse free feeding model measured in first 6 hrs; type: functional, organism-based; summary of the method: as §3
Rattus norvegicus = experiment: (§5) Oral bioavailability in Han-Wistar rat at 2 mg/kg; type: ADME, organism-based; conditions: in vivo; summary of the method: as §2
[15] = Displacement of [125I]human ghrelin from mouse GHS-R1a expressed in HEK cell membranes after 60 mins by gamma counting method; conditions: hek293
Summary of the method: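 HEK cell membranes stably overexpressing mouse or rat GHS-R1a (4 µg/well) incubated 60 min at rt with 20 pM [125I]human ghrelin and competing compound. Buffer: 50 mM Tris-HCl, 5 mM MgCl2, 0.01% BSA, pH 7.4, plus 10 µM methyl arachidonyl fluorophosphonate. Stopped by filtration over PEI-soaked GF/C filters with ice-cold washes, then gamma counting. IC50 is the mean of ≥2 independent determinations.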

[16] = Lipophilicity, logD of the compound; type: physicochemical; conditions: octanol/water
[17] = target: Neuronal acetylcholine receptor subunit alpha-4 (Homo sapiens, UniProt P43681); experiment: Inhibition of alpha4 nAChR (unknown origin)
Sequence of Neuronal acetylcholine receptor subunit alpha-4 (P43681 whole entry): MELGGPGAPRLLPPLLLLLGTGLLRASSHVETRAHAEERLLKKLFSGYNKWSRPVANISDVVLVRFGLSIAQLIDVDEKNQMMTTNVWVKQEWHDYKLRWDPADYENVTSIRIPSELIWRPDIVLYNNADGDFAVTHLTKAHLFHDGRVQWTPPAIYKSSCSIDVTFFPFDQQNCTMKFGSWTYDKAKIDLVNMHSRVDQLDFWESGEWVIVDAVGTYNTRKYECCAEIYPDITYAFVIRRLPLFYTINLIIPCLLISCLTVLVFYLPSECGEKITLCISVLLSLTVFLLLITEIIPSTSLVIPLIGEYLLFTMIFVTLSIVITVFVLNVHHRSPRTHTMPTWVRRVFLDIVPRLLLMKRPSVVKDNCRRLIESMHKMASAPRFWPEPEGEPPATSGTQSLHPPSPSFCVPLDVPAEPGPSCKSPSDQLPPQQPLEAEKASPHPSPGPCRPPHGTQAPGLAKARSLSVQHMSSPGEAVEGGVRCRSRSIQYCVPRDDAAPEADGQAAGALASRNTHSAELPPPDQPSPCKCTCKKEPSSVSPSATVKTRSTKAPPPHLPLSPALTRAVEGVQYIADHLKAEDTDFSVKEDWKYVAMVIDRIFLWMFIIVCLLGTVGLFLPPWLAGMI

[18] = Cmax in CD1 mouse at 7 mg/kg, po; type: ADME, organism-based; parameters: dose 7 mg/kg, route oral; conditions: in vivo; summary of the method: as §2
[19] = Clearance in beagle dog at 2 mg/kg, iv; type: ADME, organism-based, Canis lupus familiaris; parameters: dose 2 mg/kg, route intravenous; conditions: in vivo; summary of the method: as §1
[20] = Oral bioavailability in CD1 mouse at 7 mg/kg; type: ADME, organism-based; conditions: in vivo; summary of the method: as §2
[21] = Oral bioavailability in beagle dog at 2 mg/kg; type: ADME, organism-based, Canis lupus familiaris; conditions: in vivo; summary of the method: as §2
MDR1 [22] = experiment: Apparent permeability in MDCK cells expressing MDR1 at 10 uM assessed as apical to basolateral side transport; type: ADME, cell-based, Canis lupus familiaris; conditions: dog
Summary of the method: (§6)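 MDCK-MDR1 monolayers incubated with compound at 10 µM; permeability measured in both A→B and B→A directions, giving Papp A-B (x10^6 cm/s) and the efflux ratio.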

[23] = Cmax in Han-Wistar rat at 2 mg/kg, po; type: ADME, organism-based; parameters: dose 2 mg/kg, route oral; conditions: in vivo; summary of the method: as §2
[24] = Volume of distribution at steady state in beagle dog at 2 mg/kg, iv; type: ADME, organism-based, Canis lupus familiaris; parameters: dose 2 mg/kg, route intravenous; conditions: in vivo, read-out: Vdss; summary of the method: as §1
[25] = Cmax in beagle dog at 2 mg/kg, po; type: ADME, organism-based, Canis lupus familiaris; parameters: dose 2 mg/kg, route oral; conditions: in vivo; summary of the method: as §2
MDR1 [26] = experiment: Efflux ratio in MDCK cells expressing MDR1 at 10 uM; type: ADME, cell-based, Canis lupus familiaris; conditions: dog; summary of the method: as §6
[27] = Ratio of free drug level in homogenized brain to plasma in CD1 mouse measured 6 hrs after oral dosing by LC-MS/MS method; type: ADME; summary of the method: as §4
[28] = Ratio of drug level in homogenized brain to plasma in CD1 mouse at 0.9 mg/kg, po measured after 6 hrs by LC-MS/MS method; type: ADME, organism-based; parameters: dose 0.9 mg/kg, route oral; conditions: read-out: BPR; summary of the method: as §4
[29] = target: Growth hormone secretagogue receptor type 1 (Homo sapiens, UniProt Q92847); experiment: Displacement of [125I]human ghrelin from human GHS-R1a expressed in HEK cell membranes after 60 mins by gamma counting method; parameters: species or system HEK293
Sequence of Growth hormone secretagogue receptor type 1 (Q92847 whole entry): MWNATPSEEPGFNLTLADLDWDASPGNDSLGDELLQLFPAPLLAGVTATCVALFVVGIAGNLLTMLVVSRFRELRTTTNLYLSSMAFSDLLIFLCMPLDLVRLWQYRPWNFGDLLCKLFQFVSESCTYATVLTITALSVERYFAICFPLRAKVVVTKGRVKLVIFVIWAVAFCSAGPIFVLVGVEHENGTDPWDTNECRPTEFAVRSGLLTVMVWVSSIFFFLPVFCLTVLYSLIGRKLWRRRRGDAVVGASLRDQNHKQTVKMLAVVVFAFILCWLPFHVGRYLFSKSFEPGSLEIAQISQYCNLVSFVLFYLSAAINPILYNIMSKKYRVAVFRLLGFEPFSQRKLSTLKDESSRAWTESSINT

[30] = Ratio of drug level in homogenized brain to plasma in CD1 mouse at 2 mg/kg, po measured after 6 hrs by LC-MS/MS method; type: ADME, organism-based; parameters: dose 2 mg/kg, route oral; conditions: read-out: BPR; summary of the method: as §4
[31] = target: Growth hormone secretagogue receptor type 1 (Rattus norvegicus) (UniProt O08725); experiment: Displacement of [125I]human ghrelin from rat GHS-R1a expressed in HEK cell membranes after 60 mins by gamma counting method; conditions: hek293
Sequence of Growth hormone secretagogue receptor type 1 (Rattus norvegicus) (O08725 whole entry, looked up): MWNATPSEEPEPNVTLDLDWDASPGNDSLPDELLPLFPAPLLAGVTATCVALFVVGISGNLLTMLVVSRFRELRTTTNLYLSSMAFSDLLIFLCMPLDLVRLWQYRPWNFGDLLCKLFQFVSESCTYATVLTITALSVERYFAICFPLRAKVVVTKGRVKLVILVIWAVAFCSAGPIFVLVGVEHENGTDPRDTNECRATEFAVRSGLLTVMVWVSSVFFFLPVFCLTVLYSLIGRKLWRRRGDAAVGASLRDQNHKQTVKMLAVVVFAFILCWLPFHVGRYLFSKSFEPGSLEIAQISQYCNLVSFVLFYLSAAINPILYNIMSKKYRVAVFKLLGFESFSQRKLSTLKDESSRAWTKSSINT

[32] = Oral bioavailability in CD1 mouse at 1.3 mg/kg; type: ADME, organism-based; conditions: in vivo; summary of the method: as §2
[33] = Ratio of drug level in homogenized brain to plasma in Han-Wistar rat measured 1 hr after iv bolus then iv infusion by LC-MS/MS method; type: ADME, organism-based; conditions: read-out: BPR
Summary of the method: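 Brain:plasma ratio in homogenized brain 1 h after IV bolus followed by IV infusion. The free ratio used free fractions measured in plasma and brain (brain slice method or brain homogenate).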

Mus musculus [34] = experiment: Reduction in free feeding level in po dosed C57Bl6j mouse free feeding model measured during 0 to 2 hrs; type: functional, organism-based; summary of the method: as §3
[35] = Cmax in Han-Wistar rat at 2 mg/kg, po by LC-MS/MS method; type: ADME, organism-based; parameters: dose 2 mg/kg, route oral; conditions: in vivo; summary of the method: as §2
[36] = Cmax in CD1 mouse at 1.3 mg/kg, po; type: ADME, organism-based; parameters: dose 1.3 mg/kg, route oral; conditions: in vivo; summary of the method: as §2
[37] = as §5; type: ADME, organism-based; conditions: Han-Wistar, in vivo; summary of the method: as §2
Mus musculus [38] = experiment: Reduction in free feeding level in po dosed C57Bl6j mouse free feeding model measured during 2 to 6 hrs; type: functional, organism-based; summary of the method: as §3

Structure (SMILES) | clearance [1] [mL/min/kg] | Cmax [2] [nM] | clearance [3] [mL/min/kg] | Activity (Mus musculus [4]) | fraction unbound [5] | Vd [8] [L/kg] | fraction unbound [9] | fraction unbound [10] | Vd [12] [L/kg] | IC50 [15] [nM] | logD [16] | clearance [19] [mL/min/kg] | bioavailability [21] [%] | Papp A→B at 10 µM (MDR1 [22]) [×10⁻⁶ cm/s] | Cmax [23] [nM] | Vd [24] [L/kg] | Cmax [25] [nM] | efflux ratio at 10 µM (MDR1 [26]) | Kp uu at 6 h [27] | IC50 [29] [nM] | further results
CN1CCC(S(=O)(=O)c2ccc3nc(NC(=O)NC(=O)c4cc(N5CCOCC5)ccc4Cl)sc3c2)CC1 | 1.9 | 6500 | 1.8 | inactive | 0.002 | 0.4 | 0.009 | 0.016 | 0.7 | 39 | 2.3 | 10 | 31 | 5.4 | 4500 | 0.4 | 1000 | – | – | – | Ki [6]: 290 nM; Kp at 6 h [7]: 0.21; inhibition (INH) [11]: Not Active; Activity (Mus musculus [13]): inactive; Activity (Mus musculus [14]): Active; F (Rattus norvegicus): 171%; Ki [17]: 52 nM; Cmax [18]: 8000 nM; bioavailability [20]: 25%
CN1CCC(S(=O)(=O)c2ccc3nc(NC(=O)NC(=O)c4cc(N5CCCC5)c(C#N)cc4Cl)sc3c2)CC1 | – | 840 | – | – | – | – | – | – | – | – | 3 | – | – | 3 | – | – | – | 0.47 | 0.38 | 0.4 | Kp at 6 h [28]: 0.072
Cc1ccnn1-c1ccc(Cl)c(C(=O)NC(=O)Nc2nc3ccc(S(=O)(=O)C4CCN(C)CC4)cc3s2)c1 | – | 640 | – | – | – | – | – | – | – | – | 2.6 | – | – | 1.1 | – | – | – | 15 | 0.61 | 33 | Kp at 6 h [30]: 0.9
CN1CCN(CCCS(=O)(=O)c2ccc3nc(NC(=O)NC(=O)c4cc(N5CCOCC5)ccc4Cl)sc3c2)CC1 | 2.6 | – | 2.9 | inactive | 0.0035 | 0.8 | 0.006 | 0.0078 | 0.9 | 1.1 | 1.7 | 0.69 | 87 | 0.53 | 580 | 0.3 | 11000 | – | – | – | IC50 [31]: 3.4 nM; bioavailability [32]: 50%; Kp at 1 h [33]: < 0.03; Activity (Mus musculus [34]): Active; Cmax [35]: 1200 nM; Cmax [36]: 1300 nM; bioavailability [37]: 30%; Activity (Mus musculus [38]): inactive
